Measured values pooled from the literature.
Protocols differ between the studies behind these lines.
Read-out: cell growth or viability

| SMILES | cell line | test | conditions | IC50 |
| --- | --- | --- | --- | --- |
| Cc1cc(N(CCO)CCO)ccc1C=O | ACHN | – | – | > 10 µg/mL |
| CC(C)C[C@H](NC(=O)OCc1ccccc1)C(=O)N[C@@H](CC(C)C)C(=O)N[C@@H](CC(C)C)C(=O)C(=O)Nc1cccc2cnccc12 | RPMI-8226 | MTS | 72 h | 133 nM |
| COc1ccc2[nH]cc(CCNc3nccc(Nc4cccc5c4ccn5C)n3)c2c1 | RPMI-8226 | fluorescence | 72 h | 12 nM |
| N[C@@H](Cc1ccc(N(CCCl)CCCl)cc1)C(=O)O | IOSE-144 | CCK-8 | 48 h | > 50000 nM |
| CC(C)C[C@H](NC(=O)OCc1ccccc1)C(=O)N[C@@H](Cc1c[nH]c2ccccc12)C(=O)N[C@@H](CC(C)C)C(=O)C(=O)Nc1cccc(S(C)(=O)=O)c1 | RPMI-8226 | MTS | 72 h | 33.2 nM |
| C=C(C)[C@H]1Cc2c(ccc3c2O[C@@H]2COc4cc(OC)c(OC)cc4[C@@H]2C3=O)O1 | ReNcell VM | – | 24 h | 270 nM |
| O=C(O)CCCc1ccc(N(CCCl)CCCl)cc1 | IOSE-144 | CCK-8 | 48 h | 16500 nM |
| CC(=O)c1cccc(NC(=O)C(=O)[C@H](CC(C)C)NC(=O)[C@H](Cc2ccccc2)NC(=O)[C@H](CC(C)C)NC(=O)OCc2ccccc2)c1 | RPMI-8226 | MTS | 72 h | 163 nM |
| CCCCC/C=C\C/C=C\C/C=C\C/C=C\CCCC(=O)NCCO | ReNcell VM | – | 24 h | ~8000 nM |
| COc1cc(NC(=O)C(=O)[C@H](CC(C)C)NC(=O)[C@H](CC(C)C)NC(=O)[C@H](CC(C)C)NC(=O)c2ccc(-c3ccc(C(C)=O)cc3)o2)cc(OC)c1 | RPMI-8226 | MTS | 72 h | 36.1 nM |
| C[C@H]1O[C@@H](O[C@H]2[C@@H](O)C[C@H](O[C@H]3[C@@H](O)C[C@H](O[C@H]4CC[C@@]5(C)[C@H](CC[C@@H]6[C@@H]5C[C@@H](O)[C@]5(C)[C@@H](C7=CC(=O)OC7)CC[C@]65O)C4)O[C@@H]3C)O[C@@H]2C)C[C@H](O)[C@@H]1O | ReNcell VM | imaging | 24 h | ~2020 nM |
| Cc1cccc(-n2ncc(Cl)c(Cl)c2=O)c1 | NCI-H2444 | resazurin | 96 h | 240 nM |
| CCOP(=S)(OCC)Oc1nc(Cl)c(Cl)cc1Cl | ReNcell VM | – | 24 h | ~9900 nM |
| Cc1cc(N(CCO)CCO)ccc1C(=O)O | ACHN | – | – | > 10 µg/mL |
